The list is not random: actives were taken first. Their share in the collection is about 4.1%.
MEKK3 PB1 HTS: raises or lowers MEK5 binding to the human MEKK3 PB1 domain | bead-based flow cytometry, Alexa488-MEK5 binding to MEKK3; actives lie on both sides; 0 = blocked by unlabeled MEK5, 100 = vehicle | binding response (% of control), % at 10 µM | hit rate 1.4% among 290,000;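 active means binding response more than 3 SD above or below the average of its plate-row segment, actives on both sides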;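 further: Alexa488 bead fluorescence after subtracting the streptavidin-only scavenger bead signal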
Target sequence (Q99759 whole entry, looked up, the tested form may be a part): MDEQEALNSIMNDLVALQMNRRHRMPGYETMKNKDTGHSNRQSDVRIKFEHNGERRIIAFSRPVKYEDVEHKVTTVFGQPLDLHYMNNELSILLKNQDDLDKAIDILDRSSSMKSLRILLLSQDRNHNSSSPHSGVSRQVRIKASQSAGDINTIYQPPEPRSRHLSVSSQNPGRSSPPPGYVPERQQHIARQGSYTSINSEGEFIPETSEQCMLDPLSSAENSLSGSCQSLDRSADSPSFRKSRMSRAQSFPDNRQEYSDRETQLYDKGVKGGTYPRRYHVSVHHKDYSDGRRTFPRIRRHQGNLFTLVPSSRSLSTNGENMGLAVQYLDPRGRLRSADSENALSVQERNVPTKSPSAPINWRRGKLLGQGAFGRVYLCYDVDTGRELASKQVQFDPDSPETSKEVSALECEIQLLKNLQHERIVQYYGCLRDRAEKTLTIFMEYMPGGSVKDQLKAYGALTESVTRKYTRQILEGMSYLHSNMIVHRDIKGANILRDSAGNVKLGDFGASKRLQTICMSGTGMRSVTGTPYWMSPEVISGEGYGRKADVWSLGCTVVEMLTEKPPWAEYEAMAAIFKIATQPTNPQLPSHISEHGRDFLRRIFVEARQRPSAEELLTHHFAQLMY
MEKK2mut PB1 HTS: signal of MEK5 binding to mutant human MEKK2 PB1 domain; hit rate 0.35% among 290,000; bead flow cytometry, Alexa488-MEK5 binding to MEKK2 mutant; percent response, % at 10 µM; in the data active means percent response above about 24%, passing the limit was not always enough
T cruzi repl: T. cruzi replication inhibition; T. cruzi beta-gal in NIH3T3, luminescence, 90 h; inhibition, % (no concentration beside the values); hit rate 1.4% among 300,000; AID 1885;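 active means mean inhibition across valid replicates above about 55%, limit read from the data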;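 further: signal also drops with host cell toxicity which is not excluded here; 0% = plate median of DMSO wells and 100% = zero luminescence signal; higher percent means less beta-gal luminescence so fewer parasites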
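Assay system: NIH/3T3 host cells with β-galactosidase reporter T. cruzi; input: 5,000 host fibroblasts per well; compound: single 50 nL compound addition per well in DMSO; timing: ≥90 h infection period, 3 h prior cell attachment; measured by: GalScreen β-gal luminescence, detergent lysis, 60 min; evaluation: percent inhibition of parasite-derived β-gal signal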
NS3 helicase inh: blocks Hepatitis C virus NS3 helicase unwinding | NS3 helicase DNA unwinding, Cy5 molecular beacon fluorescence | inhibition, % at 10.9 µM | hit rate 0.56% among 290,000 | AID 1800;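 active means inhibition above the mean of all tested compounds plus 3 SD, set per campaign, cut at about 35% in these data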;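 further: 0% = DMSO wells and 100% = thioflavine S control wells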
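Assay system – hepatitis C virus NS3 helicase domain fragment enzyme · Buffer or medium – MOPS pH 6.5, MgCl2, DTT, Tween20, BSA · Reagent – Cy5/quencher beacon DNA duplex and ATP to start · Compound – single 10.9 µM dose · Timing – 1 h at 25 °C · Technique – Cy5 beacon fluorescence read at start and 1 h · Measure – % inhibition of unwinding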
FID counter: displaces DNA intercalator in HCV helicase counter-screen; DNA fluorescent intercalator displacement, fluorescence; inhibition, % at 7.9 µM; hit rate 0.17% among 290,000; in the data active means inhibition above about 37%;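 further: 0% = vehicle and 100% = reference compound; higher means more ethidium bromide displaced from hairpin DNA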
MEKK2wt PB1 HTS: raises or lowers MEK5 binding to wildtype human MEKK2 PB1 domain; AID 1531; binding response (% of control), % at 10 µM; hit rate 1.1% among 290,000; Q9Y2U5; bead flow cytometry, Alexa488-MEK5 binding to MEKK2 WT; actives lie on both sides; in the data active means binding response below about 67% or above about 130%
MEKK2wt confirm: raises or lowers MEK5 binding to wildtype human MEKK2, retest; shares compounds with MEKK3 PB1 HTS; bead flow cytometry, Alexa488-MEK5 binding to MEKK2 WT; actives lie on both sides; binding response (% of control), % at 10 µM; hit rate 2.4% among 5,900; AID 1892; in the data active means binding response below about 16% or above about 210%; inactive means in between
MEKK2mut confirm: signal of MEK5 binding to mutant human MEKK2, retest; shares compounds with MEKK3 PB1 HTS; bead flow cytometry, Alexa488-MEK5 binding to MEKK2 mutant; percent response, % at 10 µM; hit rate 2% among 5,900; AID 1893; in the data active means percent response mostly above about 71%, no sharp cut-off; inactive means mostly below about 38%;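 further: higher means compound restores mutant binding toward wildtype level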
MEKK3-MEK5 inh: confirmation of inhibitors of MEK5 binding to human MEKK3 | bead flow cytometry, Alexa488-MEK5 binding to MEKK3; hits give low values | shares compounds with MEKK3 PB1 HTS | hit rate 1.8% among 5,900 | binding response (% of control), % at 10 µM | AID 1894;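 active means binding response below 72% of control, or above a set upper limit, though filed actives all read lower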;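 further: 100% = DMSO only wells and 0% = binding blocked by excess unlabeled MEK5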
* marks the source's active call; other numbers are inactive results; / = no result shown; [ ] = dose if it differs, or a comment.

SMILES	MEKK3 PB1 HTS	MEKK2mut PB1 HTS	T cruzi repl	NS3 helicase inh	FID counter	MEKK2wt PB1 HTS	MEKK2wt confirm	MEKK2mut confirm	MEKK3-MEK5 inh
COc1ccccc1N1CCN(C(=O)COc2ccc(S(=O)(=O)NC(C)(C)C)cc2)CC1	102.0	9.0	-1.1	17.9	-31.4	101.0	/	/	/
CCN1/C(=C/c2ccc3cc(C)ccc3[n+]2CC)Sc2cc(C)c(C)cc21	44.0*[inhibitor]	13.0	/	-43.0	-7.9	37.0*	33.0	-23.0	58.0*
O=C(CN1CCN(c2ccccc2)CC1)Nc1ccc(Oc2ccccc2)cc1	2.0*[inhibitor]	-15.0	14.5	-2.2	-5.3	1.0*[inhibitor]	114.0	5.0	108.0
COCc1[nH]nc2c1C1(C(=O)N(C)c3ccccc31)C(C#N)=C(N)O2 (stereo unspecified)	79.0*[inhibitor]	-5.0	-9.3	-5.2	5.8	79.0	106.0	4.0	103.0
O=C(Nc1cccc([N+](=O)[O-])c1)c1ccc2snnc2c1	102.0	-2.0	2.6	-0.9	2.6	97.0	/	/	/
CCN1CC(CN(C)Cc2cn(-c3ccc(C)cc3)nc2-c2cccc(C)c2)CC1=O (stereo unspecified)	99.0	-4.0	2.2	-25.2	10.2	101.0	/	/	/
Cc1ccc(/C=C2/Sc3ccc(C(=O)NCCN4CCOCC4)cc3NC2=O)cc1	101.0	4.0	6.4	-35.0	-1.0	108.0	/	/	/
Cc1ccc(OCCCCCCN2CCNCC2)c(Br)c1	/	/	33.2	/	/	/	/	/	/
COc1ccc(C(=O)Nc2ccc(NC(=O)c3cccs3)cc2)cc1Cl	130.0*	0.0	3.4	-2.0	-0.5	103.0	96.0	-2.0	101.0
Cc1cc(NC(=O)C2CC(=O)N(c3cccc(C)c3C)C2)no1 (stereo unspecified)	98.0	-5.0	-14.4	5.8	-11.8	94.0	/	/	/
O=c1[nH]c(Nc2ccc3c(c2)OCCO3)nnc1Cc1ccc(Cl)cc1	129.0*	3.0	-3.9	2.4	-0.1	106.0	94.0	-8.0	97.0
Cc1cccc(C)c1OCCN1CCCC1	104.0	4.0	3.5	11.7	3.0	108.0	/	/	/
COC(=O)c1cc(NC(=O)c2cc(C(C)(C)C)nn2Cc2ccc(F)cc2)ccc1N1CCOCC1	133.0*	32.0	34.9	0.3	-38.6	130.0	103.0	-2.0	103.0
NC(=S)N1CCCc2ccccc21	101.0	1.0	-32.9	8.1	2.7	103.0	/	/	/
CCCCCCCCCCOC(=O)Cn1c(COc2ccccc2OC)[n+](C)c2ccccc21	111.0	61.0*	49.6	-81.9	46.2*	238.0*	251.0*	141.0*	112.0
COc1ccccc1-n1c(CNc2c(C)cccc2C)nnc1SCC(=O)N1CCOCC1	122.0*	5.0	-24.3	-20.6	-30.1	120.0	102.0	-1.0	104.0
Cc1csc2c(N3CCN(C(=O)Nc4ccc(OC(F)(F)F)cc4)CC3)ncnc12	103.0	-3.0	5.1	-3.1	-23.1	100.0	/	/	/
CC(=O)c1ccc(Nc2ccc(-c3ccccc3F)nn2)cc1	102.0	0.0	3.2	0.6	-13.1	100.0	/	/	/
Cc1ccc(NC(=O)c2ccncc2)cc1[N+](=O)[O-]	152.0*	0.0	-1.8	-8.2	-0.2	105.0	104.0	6.0	107.0
CCN1/C(=C/c2ccc3cc(C)ccc3[n+]2CC)Sc2ccccc21	68.0	-7.0	53.0	-24.5	0.0	14.0*[inhibitor]	39.0	-26.0	81.0
O=C1c2ccccc2C(=O)N1Cc1ccc2c(c1)OCO2	91.0	0.0	-0.6	3.0	-4.1	90.0	/	/	/
Cc1ccc2nnnc(-c3ccccc3)c2c1	88.0	-9.0	-5.0	3.4	-8.7	54.0*[inhibitor]	98.0	8.0	104.0
Cc1cccc(-c2cc3nc4c(c(NCc5ccco5)n3n2)CCCC4)c1	110.0	16.0	48.5	-5.3	-4.5	136.0*	108.0	1.0	104.0
COc1ccc(-c2csc(COC(=O)C(C)(C)C)n2)cc1	95.0	-2.0	-10.6	-2.1	-17.6	99.0	/	/	/
CC(NC(=O)Nc1ccc(Cl)c(Cl)c1)C(c1ccccc1)N1CCOCC1 (stereo unspecified)	139.0*	0.0	25.5	-19.6	-9.6	110.0	110.0	0.0	104.0
SMILES	MEKK3 PB1 HTS	MEKK2mut PB1 HTS	T cruzi repl	NS3 helicase inh	FID counter	MEKK2wt PB1 HTS	MEKK2wt confirm	MEKK2mut confirm	MEKK3-MEK5 inh
O=c1[nH]c(/C=C/c2ccccc2[N+](=O)[O-])nc2ccccc12	132.0*	0.0	-17.4	-1.8	-0.7	110.0	89.0	-5.0	89.0
c1ccc(-c2nc(-c3ccco3)n3ccccc23)cc1	92.0	-1.0	-9.5	19.6	-9.8	58.0*[inhibitor]	101.0	-10.0	98.0
CCN(CC)CCNC(=O)c1cn(CCOC)c(=O)c2c1c1ccccc1n2C	102.0	11.0	10.5	-18.1	-4.9	112.0	/	/	/
Cc1ccc(S(=O)(=O)N(CCCO)CC(O)CON=C2c3ccccc3-c3ccccc32)cc1 (stereo unspecified)	136.0*	0.0	65.0*	-15.0	-15.8	109.0	96.0	-4.0	98.0
COc1ccc(S(=O)(=O)Nc2ccccc2-c2nc3ccccc3[nH]c2=O)cc1	99.0	-4.0	7.5	-2.8	-8.3	99.0	/	/	/
COc1ccc(C(=O)O)cc1S(=O)(=O)NC(C)C	85.0	-18.0	-6.8	31.6	2.3	88.0	/	/	/
Cc1ccc2[nH]c(=O)c(CN(Cc3cccnc3)Cc3nnnn3CC3CCCO3)cc2c1 (stereo unspecified)	135.0*	32.0	0.5	2.9	-33.0	121.0	106.0	4.0	106.0
CCOC(=O)[C@@H]1[C@H]2COc3ccccc3[C@H]2N2C(=O)N(c3ccc(OC)cc3)C(=O)[C@]12C	103.0	-2.0	6.8	-10.0	-37.6	105.0	/	/	/
Cc1ccccc1NC(=O)COC(=O)C1(C)CC1(Cl)Cl (stereo unspecified)	2.0*[inhibitor]	-20.0	-14.4	4.1	-9.7	1.0*[inhibitor]	93.0	-10.0	89.0
CCN(CC)C(=O)c1cc(Cl)ccc1NC(=O)c1ccco1	118.0	7.0	6.3	-2.4	-4.5	109.0	/	/	/
CN(C)C(=S)Oc1ccccc1-c1ccccc1OC(=S)N(C)C	103.0	-3.0	-0.9	-0.1	-28.8	101.0	/	/	/
Cc1ccccc1Oc1nc2ccccn2c(=O)c1/C=C(\C#N)C(=O)Nc1c(C)n(C)n(-c2ccccc2)c1=O	122.0	0.0	-16.0	-8.7	-11.7	101.0	/	/	/
